# Entries after “also recorded” stand apart in the source; their conditions may differ.
# Tests used:
# [1] = system: 48 h-old mwh +/+ flr^3 larvae; experiment: Wing spot test, PP-IX pretreatment then 20 Gy gamma rays; type: in vivo, Drosophila melanogaster; settings: for Large single spots (>cells) per wing / Large single spots (>cells), number of spots / Small single spots (1-2 cells) per wing / Small single spots (1-2 cells), number of spots / Total spots per wing / Total spots, number of spots / Twin spots per wing / Twin spots, number of spots: 80 wings; for Small single spots (1-2 cells), statistical diagnosis / Total spots, statistical diagnosis: m = 2
# How it was run: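 48 h-old mwh/flr3 larvae were pretreated 24 h in the dark on filter paper with PP-IX (0, 0.69, 6.9, 69 mM in 5% sucrose). Each group was then split: one half received 20 Gy from a Co-60 source (dose rate up to 1259.44 Gy/h), the other stayed unirradiated. Larvae were reared on hydrated instant medium to eclosion. Wing spots were scored by SMART and analysed by Frei–Würgler statistics, m multiplication factor.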
# [2] = system: 48 h-old mwh+/+flr^3 larvae; experiment: Toxicity test; type: in vivo, Drosophila melanogaster; settings: for % of non-viable larvae / No. of viable larvae ± SEM: 500 larvae
# 48 h-larvae mwh+/+flr^3 = experiment: Wing spot test; type: in vivo, Drosophila melanogaster; settings: CrO3 0.025–2.5 mM
# [3] = system: somatic cells of Drosophila; settings: PP-IX 69 mM, 24 h after administration, with 0.5 mM N-nitroso-N-ethylurea (ENU); cited from earlier work
# [4] = system: 48 h-larvae mwh +/+ flr^3; experiment: Wing spot test; type: in vivo, Drosophila melanogaster; settings: for Total spots, statistical diagnosis / Small single spots (1-2 cells), statistical diagnosis: m = 2; for Total spots, statistical diagnosis / Large single spots (>cells), statistical diagnosis / Small single spots (1-2 cells), statistical diagnosis: vs negative control; for Large single spots (>cells), statistical diagnosis: m = 5
# How it was run: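 Crosses: mwh/mwh females × flr3/TM3,Bds males mated 2 h, eggs laid over 2 h. 48 h larvae were collected on 20% sucrose, washed in 24 ± 1 °C water, held 24 h in the dark on filter paper with PP-IX (0–69 mM in 5% sucrose), then fed CrO3 (0.025–2.5 mM) in instant medium, in triplicate. Non-Ser wings were scored at 40× for small (1–2 cells), large and twin spots. Frei–Würgler one-sided test, α=β=0.05, m multiplication factor.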
# rats of the CF1 strain = settings: cited from earlier work
# Drosophila strain = settings: chronic treatment, cited from earlier work
# [5] = PP-IX 0.69 mM 24 h pretreatment + 20 Gy gamma rays
# [6] = PP-IX 0.69 mM + 20 Gy gamma rays
# [7] = PP-IX 6.9 mM 24 h pretreatment + 20 Gy gamma rays
# [8] = PP-IX 6.9 mM + 20 Gy gamma rays
# [9] = PP-IX 69 mM 24 h pretreatment + 20 Gy gamma rays
# [10] = PP-IX 69 mM + 20 Gy gamma rays, m = 5
# [11] = PP-IX 0.69 mM 24 h pretreatment alone, 120 wings
# [12] = PP-IX 6.9 mM 24 h pretreatment alone, 120 wings
# [13] = PP-IX 69 mM 24 h pretreatment alone, 160 wings
structure (smiles),measurement,setting,value
"C=CC1=C(C)c2cc3[nH]c(cc4nc(cc5[nH]c(cc1n2)c(C)c5CCC(=O)O)C(CCC(=O)O)=C4C)c(C)c3C=C [PP-IX, Protoporphyrin-IX]",Large single spots (>cells) per wing,[1]; [5],1.16 spots per wing
same,"Large single spots (>cells), number of spots",[1]; [5],93
same,Small single spots (1-2 cells) per wing,[1]; [5],0.82 spots per wing
same,"Small single spots (1-2 cells), number of spots",[1]; [5],66
same,Total spots per wing,[1]; [5],2.07 spots per wing
same,"Total spots, number of spots",[1]; [5],166
same,Twin spots per wing,[1]; [5],0.08 spots per wing
same,"Twin spots, number of spots",[1]; [5],7
same,"Small single spots (1-2 cells), statistical diagnosis",[1]; [6],−
same,"Total spots, statistical diagnosis",[1]; [6],−
same,"Twin spots, statistical diagnosis","[1]; PP-IX 0.69 mM + 20 Gy gamma rays, m = 5",−
same,Large single spots (>cells) per wing,[1]; [7],1.84 spots per wing
same,"Large single spots (>cells), number of spots",[1]; [7],147
same,Small single spots (1-2 cells) per wing,[1]; [7],0.69 spots per wing
same,"Small single spots (1-2 cells), number of spots",[1]; [7],55
same,Total spots per wing,[1]; [7],2.67 spots per wing
same,"Total spots, number of spots",[1]; [7],214
same,Twin spots per wing,[1]; [7],0.15 spots per wing
same,"Twin spots, number of spots",[1]; [7],12
same,"Small single spots (1-2 cells), statistical diagnosis",[1]; [8],−
same,"Total spots, statistical diagnosis",[1]; [8],−
same,"Twin spots, statistical diagnosis","[1]; PP-IX 6.9 mM + 20 Gy gamma rays, m = 5",−
same,Large single spots (>cells) per wing,[1]; [9],1.52 spots per wing
same,"Large single spots (>cells), number of spots",[1]; [9],122
same,Small single spots (1-2 cells) per wing,[1]; [9],1.16 spots per wing
same,"Small single spots (1-2 cells), number of spots",[1]; [9],93
same,Total spots per wing,[1]; [9],2.76 spots per wing
same,"Total spots, number of spots",[1]; [9],221
same,Twin spots per wing,[1]; [9],0.07 spots per wing
same,"Twin spots, number of spots",[1]; [9],6
same,"Small single spots (1-2 cells), statistical diagnosis",[1]; PP-IX 69 mM + 20 Gy gamma rays,−
same,"Total spots, statistical diagnosis",[1]; PP-IX 69 mM + 20 Gy gamma rays,−
same,"Large single spots (>cells), statistical diagnosis",[1]; [10],−
same,"Twin spots, statistical diagnosis",[1]; [10],−
same,Effect on damage induced by gamma rays,"[1]; PP-IX all tested concentrations, 20 Gy",no effect; also recorded: Absence of an inhibitor effect
same,% of non-viable larvae,[2]; PP-IX 0.69 mM,21%
same,No. of viable larvae ± SEM,[2]; PP-IX 0.69 mM,394 ± 1.7
same,% of non-viable larvae,[2]; PP-IX 6.9 mM,11%
same,No. of viable larvae ± SEM,[2]; PP-IX 6.9 mM,447 ± 0.6
same,Reduction of toxicity compared to control,"[2]; PP-IX 6.9 mM, not significantly",5%
same,% of non-viable larvae,[2]; PP-IX 69 mM,26%
same,No. of viable larvae ± SEM,[2]; PP-IX 69 mM,368 ± 0.5
same,Toxicity compared to the control,"[2]; PP-IX 0.69, 6.9, 69 mM (three concentrations tested)",nontoxic; also recorded: not toxic
same,Effect on genetic damage induced by CrO3,48 h-larvae mwh+/+flr^3; PP-IX 0.69 mM,significant decrease of damage in four of the five concentrations of CrO3 tested; also recorded: significantly reduced the genetic damage induced by all CrO3 concentrations tested
same,Effect on genetic damage induced by CrO3,48 h-larvae mwh+/+flr^3; PP-IX 6.9 mM,significantly decreased the frequency of damage induced by 2 and 2.5 mM of the mutagen
same,Effect on genetic damage induced by CrO3,48 h-larvae mwh+/+flr^3; PP-IX 69 mM,only reduced the damage induced by 2.5 mM
same,Mutagenicity in combination with ENU,[3],mutagenic
same,Large single spots (>cells) per wing,[4]; [11],0.05 spots per wing
same,"Large single spots (>cells), number of spots",[4]; [11],6
same,Small single spots (1-2 cells) per wing,[4]; [11],0.33 spots per wing
same,"Small single spots (1-2 cells), number of spots",[4]; [11],40
same,Total spots per wing,[4]; [11],0.41 spots per wing
same,"Total spots, number of spots",[4]; [11],49
same,Twin spots per wing,[4]; [11],0.03 spots per wing
same,"Twin spots, number of spots",[4]; [11],3
same,"Total spots, statistical diagnosis",[4]; PP-IX 0.69 mM alone,−
same,"Large single spots (>cells), statistical diagnosis",[4]; PP-IX 0.69 mM alone,−
same,Large single spots (>cells) per wing,[4]; [12],0.05 spots per wing
same,"Large single spots (>cells), number of spots",[4]; [12],6
same,Small single spots (1-2 cells) per wing,[4]; [12],0.23 spots per wing
same,"Small single spots (1-2 cells), number of spots",[4]; [12],28
same,Total spots per wing,[4]; [12],0.28 spots per wing
same,"Total spots, number of spots",[4]; [12],34
same,Twin spots per wing,[4]; [12],0 spots per wing
same,"Twin spots, number of spots",[4]; [12],(0)
same,"Small single spots (1-2 cells), statistical diagnosis",[4]; PP-IX 6.9 mM alone,−
same,"Total spots, statistical diagnosis",[4]; PP-IX 6.9 mM alone,−
same,"Large single spots (>cells), statistical diagnosis",[4]; PP-IX 6.9 mM alone,−
same,Large single spots (>cells) per wing,[4]; [13],0.14 spots per wing
same,"Large single spots (>cells), number of spots",[4]; [13],23
same,Small single spots (1-2 cells) per wing,[4]; [13],0.51 spots per wing
same,"Small single spots (1-2 cells), number of spots",[4]; [13],81
same,Total spots per wing,[4]; [13],0.66 spots per wing
same,"Total spots, number of spots",[4]; [13],106
same,Twin spots per wing,[4]; [13],0.01 spots per wing
same,"Twin spots, number of spots",[4]; [13],2
same,Effect of PP-IX alone on basal mutation frequency,[4]; PP-IX 69 mM alone,doubled the basal mutation frequency
same,"Small single spots (1-2 cells), statistical diagnosis",[4]; PP-IX 69 mM alone,+
same,"Total spots, statistical diagnosis",[4]; PP-IX 69 mM alone,+
same,"Large single spots (>cells), statistical diagnosis",[4]; PP-IX 69 mM alone,−
same,Mutagenicity of PP-IX alone,"[4]; PP-IX 69 mM, damage comparable with 0.25 mM of CrO3",mutagenic
same,Induction of genetic damage by PP-IX alone,[4]; PP-IX 0.69 and 6.9 mM,did not induce genetic damage
same,Increase of catalase (CAT) activity,rats of the CF1 strain; after 2 h of administration,30%
same,Lipid peroxidation,rats of the CF1 strain,induced lipid peroxidation
same,Superoxide dismutase (SOD) enzyme,rats of the CF1 strain,increased 24 h after administration
same,"Half life, Sod deficient strain",Drosophila strain; Sod deficient strain,half life was reduced
same,"Lifespan, wild strain",Drosophila strain; wild Drosophila strain,prolong the lifespan

# Source: PMC5598375 (Toxicology Reports, 2014)
